Test results reported in ChEMBL document CHEMBL1156837, “Synthesis and the biological evaluation of arylnaphthalene lignans as anti-hepatitis B virus agents” (Bioorg Med Chem, 2010).
Calls of active or inactive are those of the source. The calls are words filed in the database; no cut-off is given here.

Legend:
Hepatitis B virus [1] = assay: Antiviral activity against Hepatitis B virus in human HepA2 cells assessed as reduction of HBsAg secretion after 48 hrs by enzyme immunoassay; assay type: functional, organism-based
Outline: (§1)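 HepA2 cells (HepG2 carrying tandem-repeat full-length HBV DNA) seeded at 8 × 10⁴ cells/well in DMEM with 10% fetal calf serum, attached overnight, washed twice with PBS pH 7.0, then exposed to various concentrations in serum-free DMEM for 48 h. Secreted HBsAg and HBeAg in medium measured by enzyme immunoassay; EC50 as concentration giving 50% of untreated level; mean ± SD, n = 3.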

[2] = Cytotoxicity against human HepA2 cells after 48 hrs by MTT assay; assay type: cell-based
Outline: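 HepA2 cells seeded in 96-well plates in DMEM and treated with various concentrations of compound for 2 days; cell number measured by MTT; CC50 taken as concentration giving cell growth at 50% of untreated cells.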

Hepatitis B virus [3] = assay: Suppression of major viral surface promoter activity of Hepatitis B virus in human HepA2 cells at 3 uM by luciferase reporter gene assay; assay type: functional, organism-based
Outline: (§2)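 HepA2 cells transfected by lipofectamine 2000 with HBV S1P, S2P, core, X or enhancer I/X promoter–luciferase constructs plus β-gal vector, then held in serum-free DMEM with compound (0.9 or 3.0 µM) for 48 h. Lysate luciferase normalized to protein (Bradford) and β-gal, untreated set to one; mean ± SEM, at least three independent experiments.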

Hepatitis B virus [4] = assay: Suppression of viral core protein promoter activity of Hepatitis B virus in human HepA2 cells at 3 uM by luciferase reporter gene assay; assay type: functional, organism-based; outline: as §2
Hepatitis B virus [5] = assay: Antiviral activity against Hepatitis B virus ayw in human 1.3ES2 cells stably transfected with 1.3 fold wild type HBV ayw strain genome cells assessed as reduction of viral core protein level after 2 days by Western blot; assay type: functional, organism-based
Outline: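 1.3ES2 cells in 100 mm dishes treated with compound (0, 1.5, 3.0, 9.0 µM) in serum-free DMEM for 48 h; total cell lysates resolved by SDS-PAGE and immunoblotted with mouse anti-HBV core antibody.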

Hepatitis B virus [6] = assay: Antiviral activity against Hepatitis B virus ayw in human 1.3ES2 cells stably transfected with 1.3 fold wild type HBV ayw strain genome cells assessed as reduction of viral DNA level after 6 days by RT-PCR; assay type: functional, organism-based
Hepatitis B virus [7] = assay: Antiviral activity against Hepatitis B virus in human HepA2 cells assessed as reduction of HBsAg secretion after 48 hrs by ELISA; assay type: functional, organism-based; conditions: HepA2, 48 h; outline: as §1
Hepatitis B virus [8] = assay: Suppression of viral X protein promoter activity of Hepatitis B virus in human HepA2 cells at 3 uM by luciferase reporter gene assay; assay type: functional, organism-based; outline: as §2
[9] = Cytotoxicity against human HepA2 cells assessed as effect on cell proliferation after 48 hrs by WST1 dye reduction assay; assay type: cell-based; conditions: hepa2, 48 h
Outline: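 HepA2 cells treated alongside the antigen assay in serum-free DMEM for 48 h after PBS wash; WST-1 added for 0.5 h and formazan formation used to estimate viable cells per well; mean ± SD, n = 3.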

Hepatitis B virus [10] = assay: Antiviral activity against Hepatitis B virus ayw in human M33 cells containing Lamivudine resistant HBV genome with DNA polymerase L515M/M539V mutation genome cells assessed as reduction of viral DNA level after 6 days by RT-PCR; assay type: functional, organism-based
Outline: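 M33 cells (HepG2 carrying HBV with the L515M/M539V polymerase double mutation) were maintained in DMEM with 10% FCS at 37 °C under 5% CO₂. Cells were seeded at 5 × 10⁶ per 100 mm dish and treated with graded drug concentrations in serum-free DMEM. Viral DNA was extracted from the medium and quantified by real-time PCR against an HBV plasmid standard curve (10³–10⁷ copies), reported as mean, SD, n = 3.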

Hepatitis B virus [11] = assay: Suppression of enhancer 1 promoter activity of Hepatitis B virus in human HepA2 cells at 3 uM by luciferase reporter gene assay; assay type: functional, organism-based; outline: as §2
Hepatitis B virus [12] = assay: Antiviral activity against Hepatitis B virus in human HepA2 cells assessed as reduction of HBeAg secretion after 48 hrs by ELISA; assay type: functional, organism-based; conditions: HepA2, 48 h; outline: as §1
Hepatitis B virus [13] = assay: Antiviral activity against Hepatitis B virus ayw in human 1.3ES2 cells stably transfected with 1.3 fold wild type HBV ayw strain genome cells assessed as reduction of large HbsAg mRNA level after 2 days by Northern blot; assay type: functional, organism-based
Outline: (§3)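 1.3ES2 cells (HepG2 with 1.3 copies of HBV genome integrated) grown in DMEM with 10% fetal calf serum to confluence in 100 mm dishes, then switched to serum-free DMEM with compound (0, 1.5, 3.0, 9.0 µM) for 48 h. Total RNA Northern-hybridized with HBV DNA probe; 3.5-kb and 2.4/2.1-kb transcripts read, GAPDH mRNA as internal marker; representative of three independent experiments.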

Hepatitis B virus [14] = assay: Antiviral activity against Hepatitis B virus ayw in human 1.3ES2 cells stably transfected with 1.3 fold wild type HBV ayw strain genome cells assessed as reduction of HbeAg mRNA level after 2 days by Northern blot; assay type: functional, organism-based; outline: as §3
Hepatitis B virus [15] = assay: Suppression of large viral surface antigen promoter activity of Hepatitis B virus in human HepA2 cells at 3 uM by luciferase reporter gene assay; assay type: functional, organism-based; outline: as §2
Hepatitis B virus [16] = assay: Antiviral activity against Hepatitis B virus ayw in human 1.3ES2 cells stably transfected with 1.3 fold wild type HBV ayw strain genome cells assessed as reduction of major HbsAg mRNA level after 2 days by Northern blot; assay type: functional, organism-based; outline: as §3
Hepatitis B virus [17] = assay: Antiviral activity against Hepatitis B virus ayw in human 1.3ES2 cells stably transfected with 1.3 fold wild type HBV ayw strain genome cells assessed as reduction of viral pregenomic RNA level after 2 days by Northern blot; assay type: functional, organism-based; outline: as §3
[18] = Hepatitis B virus, HepA2, 48 h, read-out: EC50

SMILES	CC50 at 48 h [2] [µM]	EC50 (Hepatitis B virus [1]; [18]) [µM]	further results
O=C1OC(=O)c2c1cc1ccc3c(c1c2-c1ccc(OC(F)(F)F)cc1)OCO3			EC50 (Hepatitis B virus [1]; hepa2): Not Active
CCOC(=O)c1cc2ccc3c(c2c(-c2ccc4c(c2)OCO4)c1C(=O)OCC)OCO3	> 12.5	> 12.5	
OCc1cc2ccc3c(c2c(-c2ccc4c(c2)OCO4)c1CO)OCO3	> 12.5	1.41	
COC(=O)c1c(C(=O)OC)c(-c2ccc3c(c2)OCO3)c2c3c(ccc2c1OC)OCO3	8.93	> 12.5	
COC(=O)c1c(C(=O)O)c(OC)c2ccc3c(c2c1-c1ccc2c(c1)OCO2)OCO3	7.87	> 12.5	
COc1cc(-c2c3c(cc4ccc5c(c24)OCO5)C(=O)OC3)ccc1O	> 12.5	1.89	
O=C(O)c1cc2ccc3c(c2c(-c2ccc4c(c2)OCO4)c1CO)OCO3	> 12.5	0.89	
O=C1OCc2c1cc1ccc3c(c1c2-c1ccc(OC(F)(F)F)cc1)OCO3	> 12.5	> 12.5	
O=C1OCc2c1cc1ccc3c(c1c2-c1ccc2c(c1)OCO2)OCO3 [HELIOXANTHIN]	11.3	0.16	
COc1cc(-c2c3c(cc4ccc5c(c24)OCO5)COC3=O)ccc1OCc1ccccc1			EC50 (Hepatitis B virus [1]; hepa2): Not Active
O=C1OCc2cc3ccc4c(c3c(-c3ccc5c(c3)OCO5)c21)OCO4	> 12.5	2.18	
O=Cc1cc2ccc3c(c2c(-c2ccc4c(c2)OCO4)c1C=O)OCO3	5.31	2.39	
N#Cc1cc2c(c3c(-c4ccc5c(c4)OCO5)c4c(cc13)C(=O)OC4)OCO2	> 12.5	> 12.5	
COc1ccc(-c2c3c(cc4ccc5c(c24)OCO5)C(=O)OC3)cc1O	10.1	0.14	inhibition (Hepatitis B virus [3]): Active; inhibition (Hepatitis B virus [4]): Active; inhibition (Hepatitis B virus [5]): Dose-dependent effect; inhibition (Hepatitis B virus [6]): Dose-dependent effect; EC50 (Hepatitis B virus [7]): 0.06 µM; inhibition (Hepatitis B virus [8]): inactive; Activity [9]: Non-toxic; inhibition (Hepatitis B virus [10]): Dose-dependent effect; inhibition (Hepatitis B virus [11]): Active; EC50 (Hepatitis B virus [12]): 0.14 µM; inhibition (Hepatitis B virus [13]): Dose-dependent effect; inhibition (Hepatitis B virus [14]): Dose-dependent effect; inhibition (Hepatitis B virus [15]): Active
O=C1c2cc3ccc4c(c3c(-c3ccc5c(c3)OCO5)c2C(=O)N1CCO)OCO4	> 12.5	> 12.5	
CC(=O)OCc1cc2ccc3c(c2c(-c2ccc4c(c2)OCO4)c1CO)OCO3	> 12.5	0.42	
O=C1OCc2cc3ccc4c(c3c(-c3ccc(OCc5ccccc5)c(OCc5ccccc5)c3)c21)OCO4	> 12.5	> 12.5	
O=C1OCc2c1cc1c(Br)cc3c(c1c2-c1cc2c(cc1Br)OCO2)OCO3	> 12.5	> 12.5	
COc1ccc(-c2c3c(cc4ccc5c(c24)OCO5)C(=O)OC3)cc1OC	5.86	7.64	
O=C1OCc2c1cc1ccc3c(c1c2-c1ccc(O)c(O)c1)OCO3	7.01	3.06	

SMILES	CC50 at 48 h [2] [µM]	EC50 (Hepatitis B virus [1]; [18]) [µM]	further results
O=C1OC(=O)c2c1cc1ccc3c(c1c2-c1ccc(OCc2ccccc2)c(OCc2ccccc2)c1)OCO3	> 12.5	> 12.5	
COc1ccc(-c2c3c(cc4ccc5c(c24)OCO5)C(=O)OC3=O)cc1OC			EC50 (Hepatitis B virus [1]; hepa2): Not Active
COc1cc(-c2c3c(cc4ccc5c(c24)OCO5)C(=O)OC3)ccc1OCc1ccccc1	> 12.5	> 12.5	
N#Cc1cc2c(c3c(-c4cc5c(cc4Br)OCO5)c4c(cc13)C(=O)OC4)OCO2	> 12.5	> 12.5	
Nc1ccn([C@@H]2CS[C@H](CO)O2)c(=O)n1			inhibition (Hepatitis B virus [6]): Active; inhibition (Hepatitis B virus [10]): inactive
COC(=O)c1c(C(=O)O)c(O)c2ccc3c(c2c1-c1ccc2c(c1)OCO2)OCO3	7.01	> 12.5	
CC(=O)OCc1cc2ccc3c(c2c(-c2ccc4c(c2)OCO4)c1COC(C)=O)OCO3	6.91	1.22	
COc1cc(-c2c3c(cc4ccc5c(c24)OCO5)C(=O)OC3=O)ccc1OCc1ccccc1	11.7	> 12.5	
CC(=O)OCCN1C(=O)c2cc3ccc4c(c3c(-c3ccc5c(c3)OCO5)c2C1=O)OCO4	> 12.5	> 12.5	inhibition (Hepatitis B virus [3]): inactive; inhibition (Hepatitis B virus [4]): inactive; inhibition (Hepatitis B virus [6]): inactive; inhibition (Hepatitis B virus [8]): inactive; inhibition (Hepatitis B virus [10]): inactive; inhibition (Hepatitis B virus [11]): inactive; inhibition (Hepatitis B virus [16]): inactive; inhibition (Hepatitis B virus [17]): inactive; inhibition (Hepatitis B virus [15]): inactive
BrCc1cc2ccc3c(c2c(-c2ccc4c(c2)OCO4)c1CBr)OCO3			EC50 (Hepatitis B virus [1]; hepa2): Not Active
O=C1C=Cc2cc3c(c(-c4ccc5c(c4)OCO5)c2C1=O)COC3=O	7.49	> 12.5	
O=C1OCc2c1cc1ccc3c(c1c2-c1ccc(OCc2ccccc2)c(OCc2ccccc2)c1)OCO3	> 12.5	> 12.5	
COC(=O)c1c(C(=O)OC)c(-c2ccc3c(c2)OCO3)c2c3c(ccc2c1O)OCO3	7.04	> 12.5	
O=C1OC(=O)c2c1cc1ccc3c(c1c2-c1ccc2c(c1)OCO2)OCO3	11.8	> 12.5	
COc1ccc(-c2c3c(cc4ccc5c(c24)OCO5)COC3=O)cc1OCc1ccccc1	> 12.5	> 12.5	
COc1ccc(-c2c3c(cc4ccc5c(c24)OCO5)C(=O)OC3=O)cc1OCc1ccccc1	> 12.5	> 12.5	
CC(=O)OCc1cc2ccc3c(c2c(-c2ccc4c(c2)OCO4)c1C=O)OCO3	4.69	> 12.5	
O=C1OCc2c1cc1c(Br)cc3c(c1c2-c1ccc2c(c1)OCO2)OCO3	6.33	> 12.5	
COc1ccc(-c2c3c(cc4ccc5c(c24)OCO5)C(=O)OC3)cc1OCc1ccccc1	> 12.5	> 12.5	
